Measurements as given in publication PMC3839535 (Nature chemical biology, 2013).
Entries after “also recorded” stand apart in the source; their conditions may differ.

Tests used:
human melanopsin [1] = biological target: T1, human melanopsin (Homo sapiens, UniProt Q9UHM6); assay: Radioligand binding with [^3H]2-AA41612 to CHO^Opn4 cell membranes; settings: competition binding
T1 sequence (Q9UHM6 1-478): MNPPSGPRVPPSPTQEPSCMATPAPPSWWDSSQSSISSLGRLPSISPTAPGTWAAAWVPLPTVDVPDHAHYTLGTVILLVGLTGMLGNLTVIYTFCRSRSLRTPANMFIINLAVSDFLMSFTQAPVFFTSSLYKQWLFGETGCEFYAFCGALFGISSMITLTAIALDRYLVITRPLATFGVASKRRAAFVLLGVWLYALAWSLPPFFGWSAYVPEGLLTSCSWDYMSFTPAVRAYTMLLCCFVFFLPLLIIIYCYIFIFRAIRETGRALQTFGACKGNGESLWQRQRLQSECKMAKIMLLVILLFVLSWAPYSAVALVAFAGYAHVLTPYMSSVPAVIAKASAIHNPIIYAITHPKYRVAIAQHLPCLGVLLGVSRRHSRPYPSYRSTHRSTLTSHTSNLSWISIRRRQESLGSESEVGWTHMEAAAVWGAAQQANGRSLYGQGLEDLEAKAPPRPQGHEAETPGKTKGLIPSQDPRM
Summary of the method: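 Membranes came from light-exposed CHO cells stably expressing human melanopsin. Cells were sonicated in ice-cold 20 mM Tris-HCl, 10 mM EDTA, pH 7.4, then spun at 200g for 5 min and 40,000g for 20 min at 4 °C, and washed. Assay buffer was 50 mM Tris-HCl, 1 mM EDTA, 5 mM MgSO4, pH 7.4. Saturation binding used increasing concentrations of [3H] radioligand. Competition binding used 300 pM radioligand against increasing competitor for 2 h in the dark at 25 °C. Reactions were filtered through PEI-treated glass fibre filters and counted by scintillation. Nonspecific binding was defined with 10 µM 9-cis retinal, and specific binding was taken as total minus nonspecific.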

human melanopsin [2] = biological target: T1, human melanopsin; assay: Ca^2+ release assay in CHO^Opn4 cells; format: cell-based
mouse melanopsin = biological target: T2, mouse melanopsin (Mus musculus, UniProt Q9QXZ9); assay: Melanopsin photocurrent in Xenopus oocytes; format: cell-based
T2 sequence (Q9QXZ9 1-521): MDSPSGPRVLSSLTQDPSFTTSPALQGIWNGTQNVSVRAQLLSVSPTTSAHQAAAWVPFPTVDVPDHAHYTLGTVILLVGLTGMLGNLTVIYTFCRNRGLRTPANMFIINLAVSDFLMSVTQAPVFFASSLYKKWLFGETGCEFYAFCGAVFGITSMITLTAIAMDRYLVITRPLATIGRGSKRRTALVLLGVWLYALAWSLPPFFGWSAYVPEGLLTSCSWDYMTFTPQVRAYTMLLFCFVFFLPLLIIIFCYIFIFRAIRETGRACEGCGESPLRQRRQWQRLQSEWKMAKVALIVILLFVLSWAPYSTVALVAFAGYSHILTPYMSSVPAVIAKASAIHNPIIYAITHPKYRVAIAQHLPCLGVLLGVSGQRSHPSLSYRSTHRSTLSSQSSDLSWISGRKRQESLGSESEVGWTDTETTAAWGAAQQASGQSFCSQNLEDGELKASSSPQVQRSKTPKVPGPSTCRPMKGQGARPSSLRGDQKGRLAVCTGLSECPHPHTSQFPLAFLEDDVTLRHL
Summary of the method: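 Stage IV Xenopus oocytes injected with in vitro transcribed, polyadenylated mRNAs for mouse melanopsin, TrpC3, Gαq and Arrb1. Test compound was perfused for 3 min at increasing concentrations before 50 µM 11-cis retinal was added. Melanopsin photocurrent was recorded intracellularly in response to 60 s white light, averaged over n = 5 oocytes.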

rod/cone photoreceptors = assay: Electroretinogram; format: in vivo; settings: WT C57BL/6J and Opn4^−/− mice, 30 mg kg^-1, recorded within 30 min of administration, versus vehicle
mice = assay: Pupillary light reflex; format: in vivo; settings: 10^13 ph.cm^−2.s^−1
Summary of the method: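 rd, WT and Opn4−/− mice carried an acrylic headpost and had at least 1 wk of recovery. Dark-adapted mice received vehicle or compound at 30 mg kg−1 IP 20 min before the first light, plus tropicamide in the left eye. The right eye was filmed under IR at 30 Hz. Each 5 min sequence was 1 min dark, 1 min 480 nm light (1 × 10^13 or 1 × 10^10 ph.cm−2.s−1), then 3 min dark. Sequences were repeated 19, 29 and 39 min post-injection. Pupil diameter was normalised to the mean of the first 20 s of darkness; n = 6–7.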

neonatal mice = assay: Negative phototaxis assay; format: in vivo; settings: WT neonatal pups (P7-P9), 30 mg kg^−1 sub-cutaneous, 480 nm light
Summary of the method: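 WT and Opn4−/− pups aged P7–P9 were tested once daily. Pups were dark-adapted for 1 h, then given vehicle or compound at 30 mg kg−1 s.c. Each pup wore a head reflective sticker and sat in a transparent tube for 10 min. After 5 min of darkness, the head end was lit with 480 nm light at 9.5 × 10^15 ph/cm2/s. IR video covered 2 min before and 5 min after light onset. Head distance was scored in 1 s bins, and mean activity was compared before and after light. Pups without any bin above 1.3 mm/bin before light were excluded.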

[3] = Pharmacokinetics: retina and brain levels after IP dosing; format: in vivo; settings: mice, 30 mg kg^−1 IP, within 2 h
Summary of the method: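 Mice were dosed at 30 mg kg−1 IP, and retina and brain were sampled at several times afterwards. Frozen brains were homogenised in four volumes of 50% water/30% 2-propanol/20% DMSO and spiked with internal standard. Samples were centrifuged and the supernatant analysed by LC/MS/MS. Quantitation used a standard curve (0–5,000 ng/ml) prepared in homogenate.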

[4] = tested on: 74 biological targets including GPCRs and ion channels; assay: Radioligand binding panel of 74 biological targets; settings: 10 µM

SMILES	Hill slope, displacement of [^3H]2-AA41612 (human melanopsin [1])	IC50 (human melanopsin [2])	IC50 (mouse melanopsin)	effect on rod and rod/cone electroretinogram (rod/cone photoreceptors)	effect on PLR under high light intensity (mice; Wild type (WT) mice)	attenuation of pupil constriction in response to light (mice; adult rd mice, 30 mg kg^−1 i.p. 20 min prior)	effect on light aversion (negative phototaxis) behavior (neonatal mice)	slope of Schild regression (dose ratio) plot (human melanopsin [2]; versus 9-cis retinal, light-exposed CHO^Opn4 cells)	fraction cleared from the retina [3]	inhibition of radioligand binding to a panel of 74 biological targets [4]
COc1cc(Cl)c(S(=O)(=O)N2CCCCC2)cc1Cl [AA41612, 1-(2,5-Dichloro-4-methoxy-benzenesulfonyl)-piperidine]	~1.0	15.8 ± 1.8 nM	20 nM	–	–	–	–	–	–	–
CC1=C(/C=C/C(C)=C\C=C\C(C)=C\C=O)C(C)(C)CCC1 [9-cis retinal, reference compound]	~1.0	–	–	–	–	–	–	–	–	–
COc1ccc(S(=O)(=O)N2CCCCC2)cc1C [AA92593, 1-((4-methoxy-3-methylphenyl)sulfonyl)piperidine]	~1.0	–	190 nM	no noticeable inhibition of rod/cone photoreceptors	attenuated PLR	~ 50%	significantly reduced; also recorded: remarkably reduced light aversion behavior	0.9	> 95%	failed to inhibit radioligand binding
